The source of these data is ChEMBL document CHEMBL1140243, “Synthesis and SAR of 2,3-diarylpyrrole inhibitors of parasite cGMP-dependent protein kinase as novel anticoccidial agents” (Bioorg Med Chem Lett, 2005).

For test [1], the species on record is Gallus gallus. The experiment in a line: Anticoccidial activity (percent reduction in oocyst production) against Eimeria praecox in chickens at 66 ppm; Range = 50-79 %. The class given is functional. On the set-up: scale not given: the % may be the effect or the level left.
Test [2] is filed under the species Gallus gallus. The experiment in a line: Anticoccidial activity (percent reduction in oocyst production) against Eimeria mitis in chickens at 66 ppm; Range = 50-79 %. In kind it is functional. More on the design: scale not given: the % may be the effect or the level left.
Test [3] is filed under the species Gallus gallus. The test can be described thus: Anticoccidial activity (percent reduction in oocyst production) against Eimeria maxima in chickens at 66 ppm; Range = 50-79 %. The class given is functional. More on the design: scale not given: the % may be the effect or the level left.
Test [4] is filed under the species Gallus gallus. The test can be described thus: Anticoccidial activity (percent reduction in oocyst production) against Eimeria brunetti in chickens at 66 ppm; Range = 50-79 %. More on the design: scale not given: the % may be the effect or the level left. In kind it is functional.
For test [5], the species on record is Gallus gallus. The test can be described thus: Anticoccidial activity (percent reduction in oocyst production) against Eimeria necatrix in chickens at 66 ppm; Range = 50-79 %. In kind it is functional. On the set-up: scale not given: the % may be the effect or the level left.
The species entered for test [6] is Gallus gallus. The test can be described thus: Anticoccidial activity (percent reduction in oocyst production) against Eimeria acervulina in chickens at 66 ppm; Range = 50-79 %. In kind it is functional. On the set-up: scale not given: the % may be the effect or the level left.
Test [7] is filed under the species Gallus gallus. The test can be described thus: Anticoccidial activity (percent reduction in oocyst production) against Eimeria tenella in chickens at 66 ppm; Range = 50-79 %. In kind it is functional. More on the design: scale not given: the % may be the effect or the level left.
The species named for test [8] is Gallus gallus. The test can be described thus: Anticoccidial activity (percent reduction in oocyst production) against Eimeria mivati in chickens at 66 ppm; Range = 50-79 %. The class given is functional. More on the design: scale not given: the % may be the effect or the level left.
For test [9], the species on record is Gallus gallus. The experiment in a line: Anticoccidial activity (percent reduction in oocyst production) against Eimeria praecox in chickens at 25 ppm; Range = 50-79 %. In kind it is functional. More on the design: scale not given: the % may be the effect or the level left.
The species entered for test [10] is Gallus gallus. The test can be described thus: Anticoccidial activity (percent reduction in oocyst production) against Eimeria mitis in chickens at 25 ppm; Range = 50-79 %. More on the design: scale not given: the % may be the effect or the level left. In kind it is functional.
For test [11], the system named is Eimeria tenella. The test can be described thus: Anticoccidial activity (percent reduction in oocyst production) against Eimeria tenella in white leghorn chickens at 100 ppm. More on the design: scale not given: the % may be the effect or the level left. The class given is functional. In outline:
(§1)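 White Leghorn chicks were acclimated, then at 3 days old sorted by weight and randomized to medicated or control diets. There were one or two replicates of two birds per treatment. After 24 h of premedication, one bird per replicate got E. acervulina and the other E. tenella, both drug-sensitive laboratory strains. Inocula were sporulated oocysts in tap water, 0.25 mL per bird, giving low-to-moderate infection.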

For test [12], the species on record is Gallus gallus. The test can be described thus: Anticoccidial activity (percent reduction in oocyst production) against Eimeria maxima in chickens at 25 ppm; Range = 50-79 %. More on the design: scale not given: the % may be the effect or the level left. In kind it is functional.
For test [13], the species on record is Gallus gallus. The test can be described thus: Anticoccidial activity (percent reduction in oocyst production) against Eimeria mivati in chickens at 25 ppm; Range = 50-79 %. The class given is functional. More on the design: scale not given: the % may be the effect or the level left.
For test [14], the system named is Eimeria acervulina. The test can be described thus: Anticoccidial activity (percent reduction in oocyst production) against Eimeria acervulina in white leghorn chickens at 100 ppm. In kind it is functional. On the set-up: scale not given: the % may be the effect or the level left. In outline:
as §1

For test [15], the species on record is Gallus gallus. The test can be described thus: Anticoccidial activity (percent reduction in oocyst production) against Eimeria necatrix in chickens at 25 ppm; Range = 50-79 %. In kind it is functional. On the set-up: scale not given: the % may be the effect or the level left.
Test [16] is filed under the species Gallus gallus. The test can be described thus: Anticoccidial activity (percent reduction in oocyst production) against Eimeria acervulina in chickens at 25 ppm; Range = 50-79 %. The class given is functional. More on the design: scale not given: the % may be the effect or the level left. The essentials:
as §1

In test [17] the target is cGMP-dependent protein kinase (Eimeria tenella, UniProt Q8MMZ8). The test can be described thus: In vitro inhibition of Eimeria tenella cGMP-dependent protein kinase.
Chain of cGMP-dependent protein kinase (Q8MMZ8 whole entry): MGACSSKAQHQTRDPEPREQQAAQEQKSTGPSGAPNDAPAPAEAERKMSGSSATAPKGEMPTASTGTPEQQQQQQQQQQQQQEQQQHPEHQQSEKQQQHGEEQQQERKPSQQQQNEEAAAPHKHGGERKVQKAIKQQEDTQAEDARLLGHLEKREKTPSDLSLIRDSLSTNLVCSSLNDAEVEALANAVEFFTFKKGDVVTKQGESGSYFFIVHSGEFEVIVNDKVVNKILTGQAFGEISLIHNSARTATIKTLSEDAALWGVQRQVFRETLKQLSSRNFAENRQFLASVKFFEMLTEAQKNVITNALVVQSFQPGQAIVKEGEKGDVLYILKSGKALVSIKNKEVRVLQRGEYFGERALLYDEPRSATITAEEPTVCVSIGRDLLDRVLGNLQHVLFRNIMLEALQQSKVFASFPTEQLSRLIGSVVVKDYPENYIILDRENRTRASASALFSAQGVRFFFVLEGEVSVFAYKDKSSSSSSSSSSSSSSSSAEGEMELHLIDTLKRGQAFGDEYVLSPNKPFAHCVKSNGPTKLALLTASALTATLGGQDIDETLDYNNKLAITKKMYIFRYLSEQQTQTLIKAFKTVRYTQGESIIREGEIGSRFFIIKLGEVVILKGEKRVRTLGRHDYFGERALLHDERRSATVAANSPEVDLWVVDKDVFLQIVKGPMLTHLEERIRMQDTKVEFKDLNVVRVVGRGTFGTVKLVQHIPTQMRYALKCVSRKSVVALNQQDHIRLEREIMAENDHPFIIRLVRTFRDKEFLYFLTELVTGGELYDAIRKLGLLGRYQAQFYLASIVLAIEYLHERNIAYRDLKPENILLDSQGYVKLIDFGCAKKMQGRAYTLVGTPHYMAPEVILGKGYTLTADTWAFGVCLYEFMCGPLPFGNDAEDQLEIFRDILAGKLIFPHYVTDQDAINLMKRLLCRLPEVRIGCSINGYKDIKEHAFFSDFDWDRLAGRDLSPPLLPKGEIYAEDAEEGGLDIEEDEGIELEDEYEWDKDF
Test [18] is filed under the species Gallus gallus. The experiment in a line: Anticoccidial activity (percent reduction in oocyst production) against Eimeria maxima in chickens at 50 ppm. The class given is functional. More on the design: scale not given: the % may be the effect or the level left.
The species named for test [19] is Gallus gallus. The test can be described thus: Anticoccidial activity (percent reduction in oocyst production) against Eimeria maxima in chickens at 75 ppm. In kind it is functional. On the set-up: scale not given: the % may be the effect or the level left.
The species entered for test [20] is Gallus gallus. The test can be described thus: Anticoccidial activity (percent reduction in oocyst production) against Eimeria mitis in chickens at 125 ppm. The class given is functional. On the set-up: scale not given: the % may be the effect or the level left.
The species named for test [21] is Gallus gallus. The test can be described thus: Anticoccidial activity (percent reduction in oocyst production) against Eimeria mivati in chickens at 50 ppm. More on the design: scale not given: the % may be the effect or the level left. In kind it is functional.
For test [22], the species on record is Gallus gallus. The test can be described thus: Anticoccidial activity (percent reduction in oocyst production) against Eimeria mivati in chickens at 75 ppm. The class given is functional. On the set-up: scale not given: the % may be the effect or the level left.
For test [23], the species on record is Gallus gallus. The test can be described thus: Anticoccidial activity (percent reduction in oocyst production) against Eimeria maxima in chickens at 125 ppm. The class given is functional. On the set-up: scale not given: the % may be the effect or the level left.
Test [24] is filed under the species Gallus gallus. The test can be described thus: Anticoccidial activity (percent reduction in oocyst production) against Eimeria mivati in chickens at 125 ppm. In kind it is functional. More on the design: scale not given: the % may be the effect or the level left.
For test [25], the species on record is Gallus gallus. The test can be described thus: Anticoccidial activity (percent reduction in oocyst production) against Eimeria praecox in chickens at 50 ppm. More on the design: scale not given: the % may be the effect or the level left. The class given is functional.
The species entered for test [26] is Gallus gallus. The test can be described thus: Anticoccidial activity (percent reduction in oocyst production) against Eimeria praecox in chickens at 75 ppm. In kind it is functional. More on the design: scale not given: the % may be the effect or the level left.
For test [27], the species on record is Gallus gallus. The experiment in a line: Anticoccidial activity (percent reduction in oocyst production) against Eimeria tenella in chickens at 50 ppm. In kind it is functional. More on the design: scale not given: the % may be the effect or the level left. The essentials: as §1
The species named for test [28] is Gallus gallus. The test can be described thus: Anticoccidial activity (percent reduction in oocyst production) against Eimeria tenella in chickens at 75 ppm. In kind it is functional. More on the design: scale not given: the % may be the effect or the level left. In outline: as §1
For test [29], the species on record is Gallus gallus. The test can be described thus: Anticoccidial activity (percent reduction in oocyst production) against Eimeria brunetti in chickens at 50 ppm. On the set-up: scale not given: the % may be the effect or the level left. The class given is functional.
Test [30] is filed under the species Gallus gallus. The experiment in a line: Anticoccidial activity (percent reduction in oocyst production) against Eimeria brunetti in chickens at 75 ppm. In kind it is functional. More on the design: scale not given: the % may be the effect or the level left.
Test [31] is filed under the species Gallus gallus. The test can be described thus: Anticoccidial activity (percent reduction in oocyst production) against Eimeria necatrix in chickens at 50 ppm. In kind it is functional. On the set-up: scale not given: the % may be the effect or the level left.
The species named for test [32] is Gallus gallus. The test can be described thus: Anticoccidial activity (percent reduction in oocyst production) against Eimeria necatrix in chickens at 75 ppm. In kind it is functional. More on the design: scale not given: the % may be the effect or the level left.
The species entered for test [33] is Gallus gallus. The test can be described thus: Anticoccidial activity (percent reduction in oocyst production) against Eimeria praecox in chickens at 125 ppm. The class given is functional. More on the design: scale not given: the % may be the effect or the level left.
The species named for test [34] is Gallus gallus. The test can be described thus: Anticoccidial activity (percent reduction in oocyst production) against Eimeria tenella in chickens at 125 ppm. More on the design: scale not given: the % may be the effect or the level left. The class given is functional. In outline: as §1
The species named for test [35] is Gallus gallus. The experiment in a line: Anticoccidial activity (percent reduction in oocyst production) against Eimeria brunetti in chickens at 125 ppm. The class given is functional. More on the design: scale not given: the % may be the effect or the level left.
For test [36], the species on record is Gallus gallus. The experiment in a line: Anticoccidial activity (percent reduction in oocyst production) against Eimeria necatrix in chickens at 125 ppm. In kind it is functional. More on the design: scale not given: the % may be the effect or the level left.
For test [37], the species on record is Gallus gallus. The test can be described thus: Anticoccidial activity (percent reduction in oocyst production) against Eimeria mitis in chickens at 50 ppm. On the set-up: scale not given: the % may be the effect or the level left. In kind it is functional.
The species entered for test [38] is Gallus gallus. The experiment in a line: Anticoccidial activity (percent reduction in oocyst production) against Eimeria mitis in chickens at 75 ppm. In kind it is functional. On the set-up: scale not given: the % may be the effect or the level left.
Test [39] is filed under the species Gallus gallus. The test can be described thus: Anticoccidial activity (percent reduction in oocyst production) against Eimeria acervulina in chickens at 50 ppm. The class given is functional. More on the design: scale not given: the % may be the effect or the level left. In outline:
as §1

Test [40] is filed under the species Gallus gallus. The experiment in a line: Anticoccidial activity (percent reduction in oocyst production) against Eimeria acervulina in chickens at 75 ppm. On the set-up: scale not given: the % may be the effect or the level left. In kind it is functional. The essentials:
as §1

The species entered for test [41] is Gallus gallus. The test can be described thus: Anticoccidial activity (percent reduction in oocyst production) against Eimeria acervulina in chickens at 125 ppm. In kind it is functional. On the set-up: scale not given: the % may be the effect or the level left. In outline: as §1
In test [42] the test system is Gallus gallus. The experiment in a line: Oral bioavailability in the chicken. The class given is functional, organism-based.
Test [43] is filed under the species Gallus gallus. The test can be described thus: Anticoccidial activity (percent reduction in oocyst production) against Eimeria tenella in chickens at 25 ppm; Range = 50-79 %. In kind it is functional. On the set-up: scale not given: the % may be the effect or the level left. In outline:
as §1

For test [44], the species on record is Gallus gallus. The test can be described thus: Anticoccidial activity (percent reduction in oocyst production) against Eimeria brunetti in chickens at 25 ppm; Range = 50-79 %. On the set-up: scale not given: the % may be the effect or the level left. In kind it is functional.
Test [45] is filed under the species Gallus gallus. The experiment in a line: Half-life in the chicken. In kind it is functional, organism-based.

Molecules are shown by their SMILES. Where only a bound is given, the exact number is not on record here.

In the case of `CC[C@@H](C(=O)[C@@H](C)[C@@H](O)[C@H](C)[C@@H]1O[C@@H]([C@@H](CC)C(=O)O)CC[C@@H]1C)[C@H]1O[C@]2(C=C[C@@H](O)[C@]3(CC[C@@](C)([C@H]4CC[C@](O)(CC)[C@H](C)O4)O3)O2)[C@H](C)C[C@@H]1C` [SALINOMYCIN], the Activity in [1], in test [2], in test [3], in test [4], in [5] and in test [6] was less than 79% each time. For the same compound, the Activity in test [7] and in test [8] was less than 79% throughout.

`CCN1CCC(c2cc(-c3ccncc3)c(-c3ccc(F)cc3)[nH]2)CC1`: the Activity is less than 79% in [9]; less than 79% in [10]; “>=80%” in test [11]; less than 79% in test [12]; less than 79% in test [13]; “>=80%” in [14]. For the same compound, the Activity in test [15] is less than 79%; in test [16], less than 79%; in test [18], “>=80%”; in test [19], “>=80%”; in test [20] it was “>=80%”; in test [21], “>=80%”. Besides, the Activity entry in [22], in test [23], in [24], in test [25], in test [26] and in test [27] was “>=80%” throughout. The Activity result in [28], in test [29], in [30], in test [31], in [32] and in [33] was “>=80%” each time. Also, the Activity entry in [34], in [35], in test [36], in [37], in test [38] and in test [39] was “>=80%” throughout. For the same compound, the Activity result in test [40] is recorded as “>=80%”; in test [41], “>=80%”; in test [43] it was less than 79%; in test [44], less than 79%. This compound also gave an IC50 in [17] of 0.28 nM. Further, in test [42], the bioavailability was 84%. In test [45], this compound displayed a T1/2 of 1.2 h.

As usually defined, the IC50 is the point on the concentration scale where inhibition reaches its midpoint.
